Experimental data taken from ChEMBL document CHEMBL1154876, “Synthesis and antimicrobial studies on novel sulfonamides containing 4-azidomethyl coumarin” (2010).
≈ marks a conversion by molar mass, not a printed value.

Experiments:
Format in all cases: functional
[1] = tested on: Penicillium chrysogenum; assay: Antifungal activity against Penicillium chrysogenum after 48 to 72 hrs by broth microdilution method
Outline: (§1)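 Test compounds were prepared as 10 mg/ml DMSO stocks and serially diluted twofold in Sabouraud's dextrose broth over 500, 250, 125, 62.5, 31.25, 16, 8, 4, 2 and 1, alongside fluconazole as reference. Plates were inoculated with 1–5 × 10⁴ cfu/ml and held at 25 °C for 48–72 h. The MIC was the lowest concentration showing no visible growth.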

[2] = tested on: Klebsiella pneumoniae; assay: Antibacterial activity against Klebsiella pneumoniae MTCC 3384 after 18 hrs by broth microdilution method; conditions: MTCC 3384, 18 h
[3] = tested on: Aspergillus fumigatus; assay: Antifungal activity against Aspergillus fumigatus after 48 to 72 hrs by broth microdilution method; outline: as §1
[4] = tested on: Fusarium oxysporum; assay: Antifungal activity against Fusarium oxysporum after 48 to 72 hrs by broth microdilution method; outline: as §1
[5] = tested on: Staphylococcus aureus; assay: Antibacterial activity against Staphylococcus aureus MTCC 3160 after 18 hrs by broth microdilution method; conditions: MTCC 3160, 18 h
[6] = tested on: Pseudomonas aeruginosa; assay: Antibacterial activity against Pseudomonas aeruginosa MTCC 1034 after 18 hrs by broth microdilution method; conditions: MTCC 1034, 18 h
[7] = tested on: Aspergillus niger; assay: Antifungal activity against Aspergillus niger after 48 to 72 hrs by broth microdilution method; outline: as §1
[8] = tested on: Bacillus subtilis; assay: Antibacterial activity against Bacillus subtilis MTCC 297 after 18 hrs by broth microdilution method; conditions: MTCC 297, 18 h
[9] = tested on: Candida albicans; assay: Antifungal activity against Candida albicans after 48 to 72 hrs by broth microdilution method; outline: as §1
[10] = tested on: Mucor; assay: Antifungal activity against Mucor fuscus after 48 to 72 hrs by broth micro dilution method; outline: as §1
[11] = tested on: Enterococcus faecalis; assay: Antibacterial activity against Streptococcus faecalis MTCC 3382 after 18 hrs by broth microdilution method; conditions: MTCC 3382, 18 h
[12] = tested on: Escherichia coli; assay: Antibacterial activity against Escherichia coli MTCC 1089 after 18 hrs by broth microdilution method; conditions: MTCC 1089, 18 h

Structure (SMILES)	MIC [1] [µg/mL]	MIC [2] [µg/mL]	MIC [3] [µg/mL]	MIC [4] [µg/mL]	MIC [5] [µg/mL]	MIC [6] [µg/mL]	MIC [7] [µg/mL]	MIC [8] [µg/mL]	MIC [9] [µg/mL]	MIC [10] [µg/mL]	MIC [11] [µg/mL]	MIC [12] [µg/mL]
Cc1cc2oc(=O)cc(CN=[N+]=[N-])c2cc1S(=O)(=O)Nc1ccccc1[N+](=O)[O-]	4 (≈ 9.63 µM)	16 (≈ 38.5 µM)	8 (≈ 19.3 µM)	1 (≈ 2.41 µM)	1 (≈ 2.41 µM)	4 (≈ 9.63 µM)	8 (≈ 19.3 µM)	62.5 (≈ 150 µM)	250 (≈ 602 µM)	8 (≈ 19.3 µM)	1 (≈ 2.41 µM)	> 500
Cc1cc2oc(=O)cc(CN=[N+]=[N-])c2cc1S(=O)(=O)Nc1ccc(Cl)cc1Cl	62.5 (≈ 142 µM)	2 (≈ 4.55 µM)	250 (≈ 569 µM)	1 (≈ 2.28 µM)	31.2 (≈ 71.1 µM)	2 (≈ 4.55 µM)	250 (≈ 569 µM)	250 (≈ 569 µM)	8 (≈ 18.2 µM)	16 (≈ 36.4 µM)	1 (≈ 2.28 µM)	> 500
Cc1cc2oc(=O)cc(CN=[N+]=[N-])c2cc1S(=O)(=O)Nc1cccc(Cl)c1	2 (≈ 4.94 µM)	4 (≈ 9.88 µM)	16 (≈ 39.5 µM)	1 (≈ 2.47 µM)	1 (≈ 2.47 µM)	1 (≈ 2.47 µM)	31.2 (≈ 77.2 µM)	16 (≈ 39.5 µM)	> 500	> 500	8 (≈ 19.8 µM)	> 500
Cc1cc2oc(=O)cc(CN=[N+]=[N-])c2cc1S(=O)(=O)Nc1cccc([N+](=O)[O-])c1	2 (≈ 4.81 µM)	125 (≈ 301 µM)	8 (≈ 19.3 µM)	2 (≈ 4.81 µM)	4 (≈ 9.63 µM)	125 (≈ 301 µM)	8 (≈ 19.3 µM)	8 (≈ 19.3 µM)	16 (≈ 38.5 µM)	4 (≈ 9.63 µM)	8 (≈ 19.3 µM)	125 (≈ 301 µM)
Cc1cc2oc(=O)cc(CN=[N+]=[N-])c2cc1S(=O)(=O)Nc1ccc([N+](=O)[O-])cc1	62.5 (≈ 150 µM)	2 (≈ 4.81 µM)	250 (≈ 602 µM)	1 (≈ 2.41 µM)	2 (≈ 4.81 µM)	1 (≈ 2.41 µM)	62.5 (≈ 150 µM)	125 (≈ 301 µM)	62.5 (≈ 150 µM)	8 (≈ 19.3 µM)	4 (≈ 9.63 µM)	250 (≈ 602 µM)
Cc1cc2oc(=O)cc(CN=[N+]=[N-])c2cc1S(=O)(=O)Nc1ccc(Cl)cc1	16 (≈ 39.5 µM)	1 (≈ 2.47 µM)	125 (≈ 309 µM)	1 (≈ 2.47 µM)	8 (≈ 19.8 µM)	1 (≈ 2.47 µM)	31.2 (≈ 77.2 µM)	16 (≈ 39.5 µM)	8 (≈ 19.8 µM)	16 (≈ 39.5 µM)	4 (≈ 9.88 µM)	> 500
Cc1cc2oc(=O)cc(CN=[N+]=[N-])c2cc1S(=O)(=O)Nc1ccccc1Cl	31.2 (≈ 77.2 µM)	1 (≈ 2.47 µM)	31.2 (≈ 77.2 µM)	4 (≈ 9.88 µM)	1 (≈ 2.47 µM)	31.2 (≈ 77.2 µM)	62.5 (≈ 154 µM)	125 (≈ 309 µM)	62.5 (≈ 154 µM)	16 (≈ 39.5 µM)	1 (≈ 2.47 µM)	> 500
Cc1cc2oc(=O)cc(CN=[N+]=[N-])c2cc1S(=O)(=O)Nc1c(C)cccc1C	31.2 (≈ 78.4 µM)	1 (≈ 2.51 µM)	2 (≈ 5.02 µM)	1 (≈ 2.51 µM)	125 (≈ 314 µM)	2 (≈ 5.02 µM)	8 (≈ 20.1 µM)	> 500	8 (≈ 20.1 µM)	16 (≈ 40.2 µM)	> 500	> 500
COc1ccccc1NS(=O)(=O)c1cc2c(CN=[N+]=[N-])cc(=O)oc2cc1C	> 500	62.5 (≈ 156 µM)	62.5 (≈ 156 µM)	1 (≈ 2.5 µM)	31.2 (≈ 78 µM)	125 (≈ 312 µM)	16 (≈ 40 µM)	> 500	31.2 (≈ 78 µM)	31.2 (≈ 78 µM)	1 (≈ 2.5 µM)	250 (≈ 624 µM)
COc1cccc(NS(=O)(=O)c2cc3c(CN=[N+]=[N-])cc(=O)oc3cc2C)c1	125 (≈ 312 µM)	2 (≈ 4.99 µM)	31.2 (≈ 78 µM)	1 (≈ 2.5 µM)	16 (≈ 40 µM)	1 (≈ 2.5 µM)	2 (≈ 4.99 µM)	> 500	8 (≈ 20 µM)	4 (≈ 9.99 µM)	1 (≈ 2.5 µM)	> 500
Cc1ccc(NS(=O)(=O)c2cc3c(CN=[N+]=[N-])cc(=O)oc3cc2C)c(C)c1	31.2 (≈ 78.4 µM)	62.5 (≈ 157 µM)	16 (≈ 40.2 µM)	1 (≈ 2.51 µM)	16 (≈ 40.2 µM)	4 (≈ 10 µM)	4 (≈ 10 µM)	125 (≈ 314 µM)	8 (≈ 20.1 µM)	16 (≈ 40.2 µM)	62.5 (≈ 157 µM)	> 500
COc1ccc(NS(=O)(=O)c2cc3c(CN=[N+]=[N-])cc(=O)oc3cc2C)cc1	250 (≈ 624 µM)	1 (≈ 2.5 µM)	2 (≈ 4.99 µM)	1 (≈ 2.5 µM)	4 (≈ 9.99 µM)	8 (≈ 20 µM)	2 (≈ 4.99 µM)	> 500	8 (≈ 20 µM)	250 (≈ 624 µM)	1 (≈ 2.5 µM)	250 (≈ 624 µM)
CCOc1ccc(NS(=O)(=O)c2cc3c(CN=[N+]=[N-])cc(=O)oc3cc2C)cc1	> 500	16 (≈ 38.6 µM)	> 500	1 (≈ 2.41 µM)	2 (≈ 4.83 µM)	62.5 (≈ 151 µM)	250 (≈ 603 µM)	> 500	16 (≈ 38.6 µM)	62.5 (≈ 151 µM)	1 (≈ 2.41 µM)	62.5 (≈ 151 µM)
